Values joined by “and” are separate entries in the source; they are usually repeats but may differ in a detail not shown here. Identical values can stand only once. Like-named read-outs stand apart in the source and are kept apart here.
How the values were obtained:
α6β2*- and α4β2*-nAChRs = settings: via activation of α6β2*- and α4β2*-nAChRs; cited from earlier work
[1] = pretreatment with nonreinforcing doses, without affecting motor function; cited from earlier work
α4α6β2-nAChRs = settings: cited from earlier work
α6β2*-nAChR [2] = settings: monkey striatal synaptosomes; cited from earlier work
α4β2*-nAChR [3] = settings: rat striatal synaptosomes, cited from earlier work
α6β2*-nAChR [4] = settings: read-out: Ki, striatal α6β2*-nAChR; monkey; cited from earlier work
α6β2*-nAChR [5] = settings: rat striatal synaptosomes; cited from earlier work
α4β2*-nAChR [6] = settings: monkey striatal synaptosomes, cited from earlier work
[7] = 62 receptor/enzyme screen; assay type: binding; settings: 10 μM
In short: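 Profiling in a 62-target radioligand and enzyme panel. Test compound was run at 100 nM and 10 000 nM, in duplicate. The work was done by a contractor to the NIDA Addiction Treatment Discovery Program.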

DAT = DAT (Homo sapiens, UniProt Q01959); test: off-target radioligand binding assay; settings: 10 μM
NET = NET (Homo sapiens, UniProt P23975); test: off-target radioligand binding assay; settings: 10 μM
In short: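 Inhibition of specific [125I]RTI-55 binding to the norepinephrine transporter, with test compound at 10 μM. The screen was run by a NIDA drug-discovery program contractor.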

ICR mice [8] = test: blockade of nicotine-induced CPP; assay type: in vivo, mouse; settings: 15 min before nicotine 0.5 mg/kg s.c.
In short: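 Male ICR mice, 8–10 weeks old, n = 8 per group, in an unbiased three-chamber CPP. Day 1: 5 min habituation, then a 15 min baseline, with the paired side randomised. Days 2–4: two 20 min sessions daily, ≥5 h apart, nicotine 0.5 mg/kg s.c. (saline, free base) versus saline. Test compound or vehicle s.c. 15 min before nicotine. Day 5 retest.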

α6β2*-nAChR in α5KO = α6β2*-nAChR in α5KO (Mus musculus, UniProt Q9ERK7+Q9R0W9); assay type: cell-based; settings: for max (% nic) dopamine release, α6β2 in α5KO: 10 μM (+) PHT or 100 μM (−) PHT compared to 10 μM nic response; for EC50: read-out: EC50 dopamine release, α6β2 in α5KO, α5KO mice
SERT = SERT (Homo sapiens, UniProt P31645); test: off-target radioligand binding assay; settings: 10 μM
α4β2*-nAChR in α5KO = α4β2*-nAChR in α5KO (Mus musculus, UniProt O70174+Q9ERK7); assay type: cell-based; settings: for max (% nic) dopamine release, α4β2 in α5KO*: 10 μM (+) PHT or 100 μM (−) PHT compared to 10 μM nic response; for EC50: read-out: EC50 dopamine release, α4β2 in α5KO*, α5KO mice
mouse [9] = settings: cited from earlier work
DAD2 = DAD2 (Homo sapiens, UniProt P14416); test: off-target radioligand binding assay; settings: 10 μM
nAChRs = settings: cited from earlier work; for Ki: read-out: Ki for inhibition of [3H]epibatidine binding to nAChRs
μ opioid receptor = μ opioid receptor (Homo sapiens, UniProt P35372); test: off-target radioligand binding assay; settings: 10 μM
mouse [10] = settings: cited from earlier work; remark: listed apart in the source
κ opioid receptor = κ opioid receptor (Homo sapiens, UniProt P41145); test: off-target radioligand binding assay; settings: 10 μM
ICR mice [11] = test: conditioned place preference; assay type: in vivo, mouse
In short: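 Test compound given s.c. 15 min before conditioning, in an unbiased three-chamber CPP. Male ICR mice, 8–10 weeks old, n = 8 per group. Baseline day 1: 5 min habituation, 15 min test. Then 3 days of twice-daily 20 min sessions, ≥5 h apart; test on day 5. Score: drug-paired-side time after minus before conditioning; mean ± SEM, p < 0.05 versus vehicle.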

α4β2-nAChR = settings: cited from earlier work
rat α7-nAChR = rat α7-nAChR (Rattus norvegicus, UniProt Q05941); assay type: cell-based; settings: for antagonism (% of EC50 ACh remaining) α7: 100 μM compound, ACh 300 μM; for IC50: read-out: antagonism, IC50 α7, vs EC50 ACh 300 μM
5HT1A = 5HT1A (Homo sapiens, UniProt P08908); test: off-target radioligand binding assay; settings: 10 μM
α6β2*-nAChR [12] = biological target: T1, α6β2*-nAChR (Mus musculus, UniProt Q9ERK7+Q9R0W9); assay type: cell-based; settings: for max (% nic) dopamine release, sens α6β2: 10 μM (+) PHT or 100 μM (−) PHT compared to 10 μM nic response
5HT2A = 5HT2A (Homo sapiens, UniProt P28223); test: off-target radioligand binding assay; settings: 10 μM
α6β2*-nAChR [13] = biological target: T1, α6β2*-nAChR; settings: read-out: binding Ki, α6β2; [125I]epibatidine; striatum and olfactory tubercle membranes from α4KO mice
rat α3β4-nAChR = rat α3β4-nAChR (Rattus norvegicus, UniProt P04757+P12392); assay type: cell-based; settings: for antagonism (% of EC50 ACh remaining) α3β4: 100 μM compound, ACh 200 μM; for IC50: read-out: antagonism, IC50 α3β4, vs EC50 ACh 200 μM
δ opioid receptor = δ opioid receptor (Homo sapiens, UniProt P41143); test: off-target radioligand binding assay; settings: 10 μM
mouse [14] = settings: cited from earlier work; remark: listed apart in the source
mouse [15] = settings: cited from earlier work; for activity in tail-flick test given intrathecally: intrathecally 10 μg/mouse
DAD4 = DAD4 (Homo sapiens, UniProt P21917); test: off-target radioligand binding assay; settings: 10 μM
α4β2*-nAChR [16] = assay type: cell-based, mouse; settings: for max (% nic) dopamine release, res α4β2: 10 μM (+) PHT or 100 μM (−) PHT compared to 10 μM nic response
5HT2C = 5HT2C (Homo sapiens, UniProt P28335); test: off-target radioligand binding assay; settings: 10 μM
DAD3 = DAD3 (Homo sapiens, UniProt P35462); test: off-target radioligand binding assay; settings: 10 μM
rat α4β2-nAChR = rat α4β2-nAChR (Rattus norvegicus, UniProt P09483+P12390); assay type: cell-based; settings: for antagonism (% of EC50 ACh remaining) α4β2: 100 μM compound, ACh 70 μM; for IC50: read-out: antagonism, IC50 α4β2, vs EC50 ACh 70 μM
DAD1 = DAD1 (Homo sapiens, UniProt P21728); test: off-target radioligand binding assay; settings: 10 μM
[17] = percentage of the Emax for acetylcholine

Chain of rat α4β2-nAChR (P12390 25-500): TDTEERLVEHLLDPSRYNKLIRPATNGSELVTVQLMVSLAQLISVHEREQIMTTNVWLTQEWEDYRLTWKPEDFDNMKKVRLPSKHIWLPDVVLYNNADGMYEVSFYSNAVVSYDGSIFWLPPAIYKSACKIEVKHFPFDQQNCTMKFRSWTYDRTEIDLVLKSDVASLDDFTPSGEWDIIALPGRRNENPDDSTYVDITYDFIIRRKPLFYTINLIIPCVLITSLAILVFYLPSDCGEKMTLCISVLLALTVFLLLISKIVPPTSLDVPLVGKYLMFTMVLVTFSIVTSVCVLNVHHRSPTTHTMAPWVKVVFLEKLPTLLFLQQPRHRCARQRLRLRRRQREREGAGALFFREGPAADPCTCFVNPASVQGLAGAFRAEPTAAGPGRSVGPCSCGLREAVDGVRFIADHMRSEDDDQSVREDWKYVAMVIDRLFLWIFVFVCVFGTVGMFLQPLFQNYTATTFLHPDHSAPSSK
Chain of rat α4β2-nAChR (P09483 31-630): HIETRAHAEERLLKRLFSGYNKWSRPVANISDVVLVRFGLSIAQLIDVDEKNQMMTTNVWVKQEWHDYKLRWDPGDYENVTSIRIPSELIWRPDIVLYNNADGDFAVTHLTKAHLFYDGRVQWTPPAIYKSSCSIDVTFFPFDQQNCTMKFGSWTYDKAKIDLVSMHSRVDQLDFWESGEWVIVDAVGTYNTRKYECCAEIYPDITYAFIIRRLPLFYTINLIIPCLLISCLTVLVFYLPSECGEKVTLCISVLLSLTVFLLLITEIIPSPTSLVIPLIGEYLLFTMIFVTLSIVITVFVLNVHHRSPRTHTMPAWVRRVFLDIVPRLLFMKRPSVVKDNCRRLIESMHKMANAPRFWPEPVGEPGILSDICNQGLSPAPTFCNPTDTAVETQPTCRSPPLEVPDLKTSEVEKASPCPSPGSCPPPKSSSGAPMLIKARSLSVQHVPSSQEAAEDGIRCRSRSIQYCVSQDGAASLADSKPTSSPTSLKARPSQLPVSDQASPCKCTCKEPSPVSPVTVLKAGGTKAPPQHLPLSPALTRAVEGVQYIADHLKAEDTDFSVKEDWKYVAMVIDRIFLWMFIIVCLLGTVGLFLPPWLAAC
Chain of rat α3β4-nAChR (P12392 21-495): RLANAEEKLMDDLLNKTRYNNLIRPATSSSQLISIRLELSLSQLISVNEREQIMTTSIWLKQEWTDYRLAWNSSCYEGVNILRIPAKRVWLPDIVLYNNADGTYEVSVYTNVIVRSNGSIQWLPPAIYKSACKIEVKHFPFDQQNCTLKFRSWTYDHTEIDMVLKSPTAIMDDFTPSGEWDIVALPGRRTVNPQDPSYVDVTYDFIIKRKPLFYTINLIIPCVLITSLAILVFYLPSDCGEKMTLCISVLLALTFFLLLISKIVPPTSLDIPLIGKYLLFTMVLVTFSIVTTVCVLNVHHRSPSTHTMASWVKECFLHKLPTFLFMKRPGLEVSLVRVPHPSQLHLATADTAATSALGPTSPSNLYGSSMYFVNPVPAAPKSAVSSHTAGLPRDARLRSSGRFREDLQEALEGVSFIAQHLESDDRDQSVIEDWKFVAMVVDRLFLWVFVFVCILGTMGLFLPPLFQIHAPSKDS
Chain of rat α3β4-nAChR (P04757 26-499): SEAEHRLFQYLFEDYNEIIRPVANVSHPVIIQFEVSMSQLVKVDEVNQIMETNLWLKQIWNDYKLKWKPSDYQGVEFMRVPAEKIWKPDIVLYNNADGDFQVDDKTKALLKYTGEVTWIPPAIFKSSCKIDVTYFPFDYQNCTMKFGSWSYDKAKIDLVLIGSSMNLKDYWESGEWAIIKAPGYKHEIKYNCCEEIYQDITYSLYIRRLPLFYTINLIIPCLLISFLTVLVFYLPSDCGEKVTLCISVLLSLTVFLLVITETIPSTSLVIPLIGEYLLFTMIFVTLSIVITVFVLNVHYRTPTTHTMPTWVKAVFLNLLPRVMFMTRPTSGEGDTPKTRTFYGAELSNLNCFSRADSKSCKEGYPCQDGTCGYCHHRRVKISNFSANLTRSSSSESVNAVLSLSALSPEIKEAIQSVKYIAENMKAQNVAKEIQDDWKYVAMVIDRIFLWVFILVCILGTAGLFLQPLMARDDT
Chain of α6β2*-nAChR in α5KO (Q9R0W9 26-494): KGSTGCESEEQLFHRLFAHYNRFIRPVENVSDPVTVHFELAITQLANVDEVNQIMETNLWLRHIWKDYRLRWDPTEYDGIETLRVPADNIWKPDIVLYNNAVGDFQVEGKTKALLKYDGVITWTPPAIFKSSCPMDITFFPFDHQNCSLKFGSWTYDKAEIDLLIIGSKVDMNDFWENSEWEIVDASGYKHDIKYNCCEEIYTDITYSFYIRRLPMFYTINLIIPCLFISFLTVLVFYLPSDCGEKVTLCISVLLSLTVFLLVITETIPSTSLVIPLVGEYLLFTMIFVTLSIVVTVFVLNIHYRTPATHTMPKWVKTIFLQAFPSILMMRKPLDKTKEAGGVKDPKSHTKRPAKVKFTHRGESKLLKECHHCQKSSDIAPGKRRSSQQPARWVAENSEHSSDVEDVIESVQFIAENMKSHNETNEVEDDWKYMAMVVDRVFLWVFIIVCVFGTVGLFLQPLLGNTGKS
Chain of α6β2*-nAChR in α5KO (Q9ERK7 26-501): as the sequence (P12390 25-500) above, with A350T, V371M, R379Q, T383A, P387L, V391M, V449I, P468S counted along it
T1 sequence (Q9ERK7 26-501): as the sequence (P12390 25-500) above, with A350T, V371M, R379Q, T383A, P387L, V391M, V449I, P468S counted along it
T1 sequence (Q9R0W9 26-494): as the sequence (Q9R0W9 26-494) above
Chain of α4β2*-nAChR (Q9ERK7 26-501): as the sequence (P12390 25-500) above, with A350T, V371M, R379Q, T383A, P387L, V391M, V449I, P468S counted along it
Chain of α4β2*-nAChR (O70174 31-629, further chain): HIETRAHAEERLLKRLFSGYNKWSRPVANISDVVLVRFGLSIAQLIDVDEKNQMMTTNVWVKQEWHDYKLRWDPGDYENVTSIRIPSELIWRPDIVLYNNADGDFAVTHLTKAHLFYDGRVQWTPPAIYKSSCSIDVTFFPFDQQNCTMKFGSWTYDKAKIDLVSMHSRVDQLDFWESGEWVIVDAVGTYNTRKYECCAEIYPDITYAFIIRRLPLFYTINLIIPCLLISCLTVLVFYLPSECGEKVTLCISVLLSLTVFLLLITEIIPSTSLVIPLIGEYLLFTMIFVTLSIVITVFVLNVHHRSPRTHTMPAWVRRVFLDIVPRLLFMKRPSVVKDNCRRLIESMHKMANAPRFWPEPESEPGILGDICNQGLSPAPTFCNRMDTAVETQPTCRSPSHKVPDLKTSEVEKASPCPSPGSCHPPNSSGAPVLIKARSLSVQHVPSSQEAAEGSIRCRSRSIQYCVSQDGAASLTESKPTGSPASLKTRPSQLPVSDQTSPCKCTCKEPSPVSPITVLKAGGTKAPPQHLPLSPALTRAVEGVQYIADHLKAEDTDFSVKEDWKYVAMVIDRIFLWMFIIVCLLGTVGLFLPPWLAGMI
Chain of rat α7-nAChR (Q05941 23-502): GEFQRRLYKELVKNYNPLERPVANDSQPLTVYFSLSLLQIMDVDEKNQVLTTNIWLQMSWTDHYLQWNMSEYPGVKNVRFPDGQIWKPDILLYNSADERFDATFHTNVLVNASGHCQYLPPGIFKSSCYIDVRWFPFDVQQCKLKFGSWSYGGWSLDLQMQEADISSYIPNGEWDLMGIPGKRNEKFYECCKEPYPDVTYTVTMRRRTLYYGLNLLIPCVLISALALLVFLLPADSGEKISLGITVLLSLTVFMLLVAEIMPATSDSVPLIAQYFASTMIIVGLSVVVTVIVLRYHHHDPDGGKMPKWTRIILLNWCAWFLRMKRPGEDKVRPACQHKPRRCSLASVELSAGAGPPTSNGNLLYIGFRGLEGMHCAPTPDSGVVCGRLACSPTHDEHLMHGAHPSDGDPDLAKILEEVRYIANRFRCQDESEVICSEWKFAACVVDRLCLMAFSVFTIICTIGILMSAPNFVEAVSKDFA
Chain of α4β2*-nAChR in α5KO (O70174 31-629): as the sequence (O70174 31-629, further chain) above
Chain of α4β2*-nAChR in α5KO (Q9ERK7 26-501): as the sequence (P12390 25-500) above, with A350T, V371M, R379Q, T383A, P387L, V391M, V449I, P468S counted along it
Chain of 5HT2C (P28335 33-458, species assumed): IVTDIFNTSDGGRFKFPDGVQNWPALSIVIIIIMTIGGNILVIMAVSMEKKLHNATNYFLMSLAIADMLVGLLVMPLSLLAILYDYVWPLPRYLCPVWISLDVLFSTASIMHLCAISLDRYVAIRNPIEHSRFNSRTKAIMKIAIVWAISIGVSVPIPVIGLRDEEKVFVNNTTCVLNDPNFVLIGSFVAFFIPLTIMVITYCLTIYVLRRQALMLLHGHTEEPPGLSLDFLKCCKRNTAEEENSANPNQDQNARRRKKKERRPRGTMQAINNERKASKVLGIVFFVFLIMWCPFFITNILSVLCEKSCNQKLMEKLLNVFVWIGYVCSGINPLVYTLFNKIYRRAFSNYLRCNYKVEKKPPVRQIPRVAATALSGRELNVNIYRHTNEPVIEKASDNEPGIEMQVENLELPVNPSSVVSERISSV
Chain of DAD3 (P35462 whole entry): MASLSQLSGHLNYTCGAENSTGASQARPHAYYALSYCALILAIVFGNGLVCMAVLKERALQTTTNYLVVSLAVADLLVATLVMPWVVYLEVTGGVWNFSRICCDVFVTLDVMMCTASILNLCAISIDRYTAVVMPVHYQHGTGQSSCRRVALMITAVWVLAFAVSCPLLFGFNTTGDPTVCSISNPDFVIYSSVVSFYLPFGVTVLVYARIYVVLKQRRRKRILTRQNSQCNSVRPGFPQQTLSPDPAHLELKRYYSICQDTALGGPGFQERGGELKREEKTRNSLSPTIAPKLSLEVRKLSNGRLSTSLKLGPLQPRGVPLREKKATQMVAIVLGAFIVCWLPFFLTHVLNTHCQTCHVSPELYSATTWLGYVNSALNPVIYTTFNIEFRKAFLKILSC

## Cc1ncccc1OC[C@@H]1CCCN1 [ABT-089, 2-Methyl-3-[(2S)-pyrrolidin-2-yl]methoxypyridine]
α6β2*- and α4β2*-nAChRs
  effect on in vitro striatal DA release: increases in vitro striatal DA release

## O=c1cccc2n1CC1CC2CN(CCN2CC3CC(C2)c2cccc(=O)n2C3)C1 [CC4, 1,2-bis-N-Cystinylethane]
[1]
  effect on nicotine-induced self-administration and CPP: significantly reduced

## CN1CCC[C@H]1c1cccnc1 [Nicotine, nicotine]
α4α6β2-nAChRs
  partial agonist activity at α4α6β2-nAChRs: 70%

## c1cnc2cc3c(cc2n1)[C@@H]1CNC[C@H]3C1 [varenicline, 6,7,8,9,10-Tetrahydro-6,10-methano-6H-pyyrazino[2,3-h][3]benzazepine]
α6β2*-nAChR [2]
  Emax, α6β2*-nAChR: 13%
α4β2*-nAChR [3]
  maximal efficacy at α4β2-nAChR: […]
α4β2*-nAChR [3]; read-out: EC50, α4β2*-nAChR-mediated [3H]DA release
  EC50: […]
α6β2*-nAChR [4]
  Ki: 0.13 nM
α6β2*-nAChR [5]
  maximal efficacy at α6β2-nAChR: 49%
α4β2*-nAChR [6]
  Emax, α4β2*-nAChR: […]
α4β2*-nAChR [6]; read-out: EC50, α4β2*-nAChR-mediated [3H]DA-release
  EC50: […]

## Pyrido[3,4]homotropane [(+)-PHT]
[7]
  activity at off site targets in 62 receptor/enzyme screen (NovaScreen): inactive
DAT
  activity in radioligand binding assay, DAT: inactive
NET
  inhibition of specific [125I]RTI-55 binding to the NET: 61%
ICR mice [8]; pretreatment 1 mg/kg
  preference scores in comparison to nicotine alone: significantly reduced
α6β2*-nAChR in α5KO
  max (% nic) dopamine release, α6β2 in α5KO: 125%
  EC50: 200 nM
SERT
  activity in radioligand binding assay, SERT: inactive
α4β2*-nAChR in α5KO
  max (% nic) dopamine release, α4β2 in α5KO*: 13%
  EC50: 2000 nM
Mouse [9]
  antinociceptive (agonist) activity in hot-plate test: no antinociceptive activity
DAD2
  activity in radioligand binding assay, DAD2: inactive
nAChRs
  affinity relative to (−)-PHT for inhibition of [3H]epibatidine binding: 266 times
  Ki: 1.29 nM
μ opioid receptor
  activity in radioligand binding assay, μ opioid receptor: inactive
Mouse [10]
  activity in locomotor-activity test: weak activity
κ opioid receptor
  activity in radioligand binding assay, κ opioid receptor: inactive
ICR mice [11]; 3 mg/kg s.c., 15 min before conditioning
  CPP scores: significantly increased
α4β2-nAChR; read-out: EC50 at α4β2-nAChR
  EC50: 5500 nM
α4β2-nAChR; versus full agonist acetylcholine (1 mM)
  intrinsic activity at α4β2-nAChR: 17%
Rat α7-nAChR
  antagonism (% of EC50 ACh remaining) α7: 87± 1%
  IC50: 720000 ± 290000 nM
5HT1A
  activity in radioligand binding assay, 5HT1A: inactive
α6β2*-nAChR [12]
  max (% nic) dopamine release, sens α6β2: 94%
α6β2*-nAChR [12]; wild type mice
  potency relative to (−)-PHT at the α6β2*-nAChR (DA release EC50): 30 fold
5HT2A
  activity in radioligand binding assay, 5HT2A: inactive
α6β2*-nAChR [13]
  Ki: 28 nM
Rat α3β4-nAChR
  antagonism (% of EC50 ACh remaining) α3β4: 93 ± 3%
  IC50: 242000 ± 13000 nM
Rat α3β4-nAChR; [17]
  agonist activity α3β4 Emax (% ACh): 8.4 % ACh and 8.4 ± 0.5 % ACh
Rat α3β4-nAChR; read-out: agonist activity α3β4 EC50, concentration–response curve
  EC50: 50000 ± 6000 nM
δ opioid receptor
  activity in radioligand binding assay, δ opioid receptor: inactive
Mouse [14]
  activity in hypothermia test: weak activity
Mouse [15]
  activity in tail-flick test given intrathecally: no antinociceptive activity
Mouse [15]; mouse
  antinociceptive (agonist) activity in tail-flick test: no antinociceptive activity
DAD4
  activity in radioligand binding assay, DAD4: inactive
α4β2*-nAChR [16]
  max (% nic) dopamine release, res α4β2: 33%
α4β2*-nAChR [16]; wild type mice
  potency relative to (−)-PHT at the α4β2*-nAChR (DA release EC50): 10 fold
5HT2C
  activity in radioligand binding assay, 5HT2C: inactive
DAD3
  activity in radioligand binding assay, DAD3: inactive
Rat α4β2-nAChR
  agonist potency at α4β2-nAChR compared to α3β4-nAChR (EC50 comparison): 12 fold
  antagonist selectivity for α4β2- relative to α3β4-nAChR (IC50 comparison): 15 fold
  antagonist selectivity for α4β2- relative to α7-nAChR (IC50 comparison): 45 fold
  antagonism (% of EC50 ACh remaining) α4β2: 17 ± 3%
  IC50: 16000 ± 3000 nM
Rat α4β2-nAChR; [17]
  agonist activity α4β2 Emax (% ACh): 4.6 % ACh and 4.6 ± 0.4 % ACh
Rat α4β2-nAChR; read-out: agonist activity α4β2 EC50, concentration–response curve
  EC50: 4000 ± 1000 nM
DAD1
  activity in radioligand binding assay, DAD1: inactive

## Pyrido[3,4]homotropane [(−)-PHT]
[7]
  activity at off site targets in 62 receptor/enzyme screen (NovaScreen): inactive
DAT
  activity in radioligand binding assay, DAT: inactive
NET
  activity in radioligand binding assay, NET: inactive
ICR mice [8]; pretreatment 0.05 mg/kg
  blockade of nicotine-induced CPP: completely preventing nicotine preference
α6β2*-nAChR in α5KO
  max (% nic) dopamine release, α6β2 in α5KO: 96%
  EC50: 2000 nM
SERT
  activity in radioligand binding assay, SERT: inactive
α4β2*-nAChR in α5KO
  max (% nic) dopamine release, α4β2 in α5KO*: 10%
  EC50: 700 nM
Mouse [9]
  AD50, antagonism of antinociceptive effects of nicotine in the hot-plate test: 0.8 µg/kg
  antinociceptive (agonist) activity in hot-plate test: inactive
DAD2
  activity in radioligand binding assay, DAD2: inactive
nAChRs
  Ki: 346 nM
μ opioid receptor
  activity in radioligand binding assay, μ opioid receptor: inactive
Mouse [10]
  activity in locomotor-activity test: inactive
κ opioid receptor
  activity in radioligand binding assay, κ opioid receptor: inactive
ICR mice [11]; all doses tested, s.c.
  induction of significant preference in the CPP test: ineffective
α4β2-nAChR
  activation of currents at α4β2-nAChR: did not activate currents
Rat α7-nAChR
  antagonism (% of EC50 ACh remaining) α7: 84± 10%
  IC50: 353000 ± 34000 nM
5HT1A
  activity in radioligand binding assay, 5HT1A: inactive
α6β2*-nAChR [12]
  max (% nic) dopamine release, sens α6β2: 109%
5HT2A
  activity in radioligand binding assay, 5HT2A: inactive
α6β2*-nAChR [13]
  Ki: 629 nM
Rat α3β4-nAChR
  antagonist selectivity for α3β4- relative to α4β2-nAChR: 3 fold
  antagonist selectivity for α3β4- relative to α7-nAChR: 11 fold
  antagonism (% of EC50 ACh remaining) α3β4: 32 ± 3%
  IC50: 33000 ± 6000 nM
δ opioid receptor
  activity in radioligand binding assay, δ opioid receptor: inactive
Mouse [14]
  activity in hypothermia test: inactive
Mouse [15]
  activity in tail-flick test given intrathecally: inactive
Mouse [15]; mouse
  AD50, antagonism of nicotine-induced antinociception in the tail-flick test: 0.07 µg/kg
  antinociceptive (agonist) activity in tail-flick test: inactive
DAD4
  activity in radioligand binding assay, DAD4: inactive
α4β2*-nAChR [16]
  max (% nic) dopamine release, res α4β2: 17%
5HT2C
  activity in radioligand binding assay, 5HT2C: inactive
DAD3
  activity in radioligand binding assay, DAD3: inactive
Rat α4β2-nAChR
  antagonism (% of EC50 ACh remaining) α4β2: 41 ± 4%
  IC50: 99000 ± 13000 nM
DAD1
  activity in radioligand binding assay, DAD1: inactive

## Pyrido[3,4]homotropane [PHT]
nAChRs
  Ki: 6.2 nM

Source: article PMC5589077 (ACS chemical neuroscience, 2015)
